Screening results as filed in PubChem.
Sampled rows, rich in hits. Any-hit rate of the full collection: about 3.7%.
Kir21 block – blocks the mouse Kir2.1 inward-rectifier potassium channel; B-score at 10 µM; P35561; AID 1672; 0.85% of 310,000 active; HEK293-Kir2.1, FluxOR thallium flux fluorescence; hits give low values;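 active means fluorescence ratio B-score at or below minus 3 SD of library scores, with starting-brightness B-score within 2 SD, cut at about -4.2 in these data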;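 further: channel flux triggered by added potassium and thallium sulfate stimulus; B-score of peak minus minimum fluorescence over baseline after thallium stimulus; more negative B-score means stronger Kir2.1 block with less thallium influx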
KCNQ1 inh – blocks the human KCNQ1 potassium channel | P51787 | AID 2642 | CHO-K1 KCNQ1, FluxOR thallium flux fluorescence; hits give high values | B-score at 10 µM | 1.3% of 310,000 active;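 active means compounds whose thallium flux B-score, printed positive for inhibition, exceeds three library SD while starting fluorescence stays within three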;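 further: channel opened by potassium depolarization with thallium stimulus after 20 min compound exposure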
KCNQ1 act – human KCNQ1 channel potentiation or activation | B-score at 10 µM | CHO-K1 KCNQ1, thallium flux FluxOR fluorescence; hits give high values | AID 2648 | P51787 | 0.35% of 310,000 active;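 active means fluorescence ratio B-score, a plate-corrected score, at least three library SD, with initial intensity B-score within 5 SD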
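Medium – assay buffer, equal DMSO in all wells · Material – CHO-K1 cell line with stable KCNQ1 potassium channel expression · Signal – kinetic FluxOR thallium fluorescence, 10-s 1-Hz baseline, 110-s post-stimulus read · Compound – single concentration per compound, DMSO matched to controls · Schedule – 37 °C overnight plating, 90-min dark dye load, 20-min compound pretreatment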
hERG protect – hERG (human) protection from proarrhythmic block | Q12809 | CHO-hERG, FluxOR thallium flux, dofetilide IC70 present | activation (rescue from dofetilide block), less the hit threshold, % at 10 µM | 0.51% of 310,000 active | AID 1511;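 active means activation above the mean of controls blocked by dofetilide plus 5 SD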;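 further: thallium influx through hERG after potassium depolarization seen as dye fluorescence rise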
Target sequence (Q12809 whole entry, looked up): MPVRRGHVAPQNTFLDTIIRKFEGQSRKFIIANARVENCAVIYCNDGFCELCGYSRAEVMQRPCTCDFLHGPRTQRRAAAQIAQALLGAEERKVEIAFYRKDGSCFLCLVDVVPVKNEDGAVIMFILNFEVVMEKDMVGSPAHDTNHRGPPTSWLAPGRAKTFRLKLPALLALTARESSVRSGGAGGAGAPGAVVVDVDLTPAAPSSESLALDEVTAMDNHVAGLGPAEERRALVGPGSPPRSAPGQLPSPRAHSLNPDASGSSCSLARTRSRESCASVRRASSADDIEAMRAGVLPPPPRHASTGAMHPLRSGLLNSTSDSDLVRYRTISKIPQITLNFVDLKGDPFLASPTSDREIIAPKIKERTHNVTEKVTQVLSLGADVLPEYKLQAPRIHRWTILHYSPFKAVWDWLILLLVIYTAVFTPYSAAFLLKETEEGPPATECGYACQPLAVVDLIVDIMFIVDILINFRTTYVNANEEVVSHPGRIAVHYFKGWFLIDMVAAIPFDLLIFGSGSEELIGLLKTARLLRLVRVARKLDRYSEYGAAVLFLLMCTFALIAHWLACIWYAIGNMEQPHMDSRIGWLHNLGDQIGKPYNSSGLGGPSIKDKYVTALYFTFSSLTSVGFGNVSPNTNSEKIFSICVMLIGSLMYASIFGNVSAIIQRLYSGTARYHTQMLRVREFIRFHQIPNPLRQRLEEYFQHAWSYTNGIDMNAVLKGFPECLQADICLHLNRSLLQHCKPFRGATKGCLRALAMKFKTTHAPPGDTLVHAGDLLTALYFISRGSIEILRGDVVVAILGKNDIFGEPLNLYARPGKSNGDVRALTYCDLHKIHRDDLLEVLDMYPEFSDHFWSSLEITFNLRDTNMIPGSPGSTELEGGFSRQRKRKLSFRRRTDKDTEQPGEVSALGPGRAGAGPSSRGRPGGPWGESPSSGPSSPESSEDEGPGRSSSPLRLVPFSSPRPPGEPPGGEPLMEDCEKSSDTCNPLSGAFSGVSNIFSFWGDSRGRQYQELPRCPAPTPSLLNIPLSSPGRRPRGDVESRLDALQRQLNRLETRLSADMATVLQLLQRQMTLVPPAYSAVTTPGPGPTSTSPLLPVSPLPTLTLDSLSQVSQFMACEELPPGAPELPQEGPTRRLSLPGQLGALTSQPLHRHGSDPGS
KCNK3 inh – human KCNK3 channel inhibition, primary screen; B-score at 10 µM; AID 602410; 0.84% of 340,000 active; CHO-KCNK3 thallium flux, FluxOR fluorescence; hits give low values; O14649;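 active means B-score under library mean minus 4 SD, starting fluorescence ratio at most library mean plus 5 SD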;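 further: more negative B-score means stronger inhibition of thallium flux through KCNK3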
KCNK9 block – human KCNK9 channel inhibition | HEK293 KCNK9, FluxOR thallium flux fluorescence; hits give low values | B-score at 10 µM | 1.2% of 310,000 active | Q9NPC2;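 active means ratio B-score over 3 SD below the library mean, with starting fluorescence within 5 SD of its mean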;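 further: negative B-score means less thallium flux so channel inhibition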
A number is an active result; 0 = inactive; - = no result given.

SMILES	Kir21 block	KCNQ1 inh	KCNQ1 act	hERG protect	KCNK3 inh	KCNK9 block
O=C(NC(=S)Nc1ncc(Br)cc1Br)c1ccccc1	0	0	7	0	0	0
CCOc1ccc(S(=O)(=O)Oc2ccc3ccccc3c2)cc1	0	6	0	0	0	0
O=[N+]([O-])c1ccc(N2CCCCCC2)c([N+](=O)[O-])c1	0	0	0	0	0	0
O=C(Nc1ccc2ncccc2c1)c1cc(Cl)ccc1Cl	0	0	0	0	0	0
CCN(C[C@H]1N[C@@](Cc2ccccc2)(C(=O)OC)[C@H]2C(=O)N(C)C(=O)[C@@H]12)C(=O)COc1ccccc1	-	-	-	-	0	-
CC(c1ccccc1)C(OC(=O)c1cccc([N+](=O)[O-])c1C(=O)O)c1ccccc1 (stereo unspecified)	-	-	-	-	0	-
CCOC(=O)c1c(C)n(C)c2ccc(O)c(CN3CCC(C)CC3)c12	0	0	0	0	0	0
CC(C)(C)c1cc(C(=O)NNC(=O)c2ccc(Cl)cc2)no1	0	0	18	5.7	0	0
CCCCCSc1nnc2c(n1)OC(c1cccn1C)N(C(C)=O)c1ccccc1-2 (stereo unspecified)	0	0	0	0	0	-9.75
C=C(C)COc1ccc2c(C)c(CC(=O)N3C[C@H]4C[C@@H](C3)c3cccc(=O)n3C4)c(=O)oc2c1C	0	0	0	0	0	0
O=C(OC(C(=O)NCc1ccc(F)cc1)c1ccccc1)c1ccco1 (stereo unspecified)	0	0	0	0	0	0
CCSc1nc(C(F)(F)F)cc(=O)n1-c1ccccc1	0	0	0	0	0	0
C[C@H](CO)N1C[C@H](C)[C@@H](CN(C)Cc2ccccc2)Oc2ccc(NC(=O)CCCCCC(=O)Nc3ccccc3N)cc2C1=O	-	-	-	-	0	-
COc1ccc(C(CCNCc2ccc(N(C)C)cc2)C(C)C)cc1 (stereo unspecified)	-5	0	0	0	0	0
N=C1c2ccccc2CN1c1ccc(N2CCOCC2)c(S(=O)(=O)Nc2ccc(Cl)cc2)c1	0	0	0	0	-	0
CC(C)N(Cc1ccccc1)C(=O)COc1ccccc1	0	0	0	0	0	0
CSc1ccccc1OCc1cc(C(=O)N(C)Cc2ccc3nsnc3c2)no1	0	0	0	0	0	0
COc1cccc2cc(C(N)=O)/c(=N/NC(=O)COc3ccc(Cl)cc3)oc12	0	0	0	0	-	0
COC(=O)c1cc(=O)n(Cc2ccc(OC)c(OC)c2)c(=Nc2ccc(F)cc2)s1	0	6	0	0	0	0
CCC(C)n1c(SC(C)C#N)nc2ccccc2c1=O (stereo unspecified)	0	0	0	5.0	0	0
CC(Sc1ccc(Cl)cc1)C(=O)NCc1ccc2c(c1)OCO2 (stereo unspecified)	0	0	0	0	0	0
COc1ccccc1NC(=O)c1ccc(NC(=O)COC(=O)C2(C)CC2(Cl)Cl)cc1 (stereo unspecified)	0	0	0	0	0	0
COc1ccc(-n2nc(C(=O)NCC(=O)N3CCN(c4ccccn4)CC3)c3ccccc3c2=O)cc1Cl	0	0	0	0	0	0
CC[n+]1c(/C=C2\C=C(C)CC(C)(C)C2)sc2ccccc21	0	7	0	0	0	0
Cc1ccc(C2=NN(C(=O)c3ccco3)C(O)(C(F)(F)F)C2)cc1 (stereo unspecified)	-4.6	0	0	0	0	0
SMILES	Kir21 block	KCNQ1 inh	KCNQ1 act	hERG protect	KCNK3 inh	KCNK9 block
CN(CCOCCOc1ccc2ccccc2c1)Cc1ccccc1	-7	0	0	0	0	0
COC(=O)c1cnn2c(C(F)(F)F)cc(-c3ccccc3)nc12	0	0	0	5.2	0	0
COC(=O)C1=C(C)N(Cc2ccccc2)C(=NCCc2cccnc2)N[C@H]1c1ccccc1	-11	0	0	0	0	0
O=C(CCCCCn1c(SCc2ccncc2)nc2ccccc2c1=O)NCc1ccco1	-4.34	0	0	0	0	0
CC(C)Nc1ccc(Nc2ccnc3cc4ccccc4cc23)cc1	-6.4	9	0	0	0	0
CCN1C(=O)C2(C(C(=O)c3cc4ccccc4o3)=C(O)C(=O)N2CCCN2CCOCC2)c2ccccc21 (stereo unspecified)	0	0	0	0	0	0
CCOc1ccccc1NC(=O)CSc1nc2ccccc2nc1N1CCOCC1	0	0	0	0	0	0
CCCCC(=O)Nc1cc(OC)c(NC(=S)Nc2ccc(OC)cc2)cc1OC	-	-	-	-	0	-
Nc1ccn(C2OC(COP(=O)(O)O)C(O)C2O)c(=O)n1 (stereo unspecified)	-	-	-	-	0	-
CC1CCN(C(=S)c2cn(Cc3ccccc3F)c3ccccc23)CC1	0	0	0	0	0	-6.6
O=C(NCc1ccccn1)C(=O)Nc1nc(C23CC4CC(CC(C4)C2)C3)cs1	0	0	0	0	0	0
Cc1cccc(NC(=O)CN(CC2CCCO2)C(=O)c2oc3ccccc3c2C)c1C (stereo unspecified)	-	-	-	-	0	-
Cc1occc1-c1nnc(SCC(=O)N2CCCCC2)o1	0	0	0	0	0	0
CCC(CC)NC(=O)CN1CCN(S(=O)(=O)c2ccc(Br)s2)CC1	-	-	-	-	0	-
CCOc1cccc2cc(-c3cn4cc(C)ccc4n3)c(=O)oc12	0	0	0	10.5	0	0
CN1CCN/C1=C(/C(Cl)=C(Cl)Cl)[N+](=O)[O-]	0	0	0	0	0	0
CC(=NN1CC(=O)NC1=O)c1ccc([N+](=O)[O-])o1	-	-	-	-	0	-
Cc1ccc(C(=O)NCC(=O)N(C)Cc2ccc(Cl)cc2Cl)s1	-	-	-	-	0	-
COc1ccc(S(=O)(=O)NCCSc2ccc(C)cc2)cc1OC	-5.2	0	0	0	0	0
Cc1cc(=O)oc2cc(O)cc(OCc3ccccc3)c12	-	-	-	-	0	-
O=C(O)CCCC(=O)N1CC(=O)Nc2ccccc21	0	0	0	0	0	0
COc1cc(N2CCC(O)CC2)ccc1Nc1nnc(Cl)c(Nc2ccccc2S(C)(=O)=O)n1	-	-	-	-	0	-
Cc1onc(-c2ccccc2)c1CNS(=O)(=O)c1cccc(Br)c1	-6.4	0	0	0	0	0
Cc1nn(-c2ccccc2)c(Cl)c1C1C(C#N)=C(N)OC2=C1C(=O)CCC2 (stereo unspecified)	0	0	0	5.4	0	0
O=S(=O)(c1cnc(Cl)c(Cl)c1)N1CCCc2ccccc21	-4.57	0	0	0	0	0
SMILES	Kir21 block	KCNQ1 inh	KCNQ1 act	hERG protect	KCNK3 inh	KCNK9 block
CCOC(=O)c1c(C)n(C)c2ccc(O)c(CN3CCN(C)CC3)c12	0	0	0	0	0	0
Cc1ccc(N2C(=O)CC(Cc3cc(C)cc(C)c3)C2=O)cc1 (stereo unspecified)	0	0	0	0	0	0
O=C(NC(=S)N1CCc2ccccc21)c1ccccc1Cl	0	0	24	31	0	0
COc1ccccc1N1CCN(C(=O)CSc2ncccc2-c2nc3ccccc3[nH]2)CC1	0	0	0	0	0	0
O=C(N/N=C/c1cc(Cl)cc(Cl)c1O)c1ccncc1	0	7	0	0	0	0
COc1ccc(OCc2cc(C(=O)N(C)CC3CCCCO3)no2)c(Cl)c1 (stereo unspecified)	0	0	0	0	0	0
CC(=O)c1cc(Cl)ccc1OCc1cccc(S(=O)(=O)N2CCOCC2)c1	0	0	0	0	0	0
O=[N+]([O-])c1c(Nc2ccccn2)cc(Cl)c2nonc12	0	11	0	0	0	-6.9
